Screening data deposited in PubChem by several laboratories.
Most compounds without a hit are left out; they make up all but 2.5% or so of the library.
TRPC4 potent = TRPC4 (mouse) allosteric potentiation. Q9QUQ5. HEK293 TRPC4beta/mu-opioid, DAMGO EC20, Fluo-4 Ca2+ flux; active compounds read high. B-score at 10 µM. 0.42% of 310,000 active;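 active means B-score of calcium response area above 5 SD of library B-scores, with initial fluorescence ratio within 5 SD of library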
TRPC4 act = TRPC4 (mouse) channel activation | Q9QUQ5 | B-score at 10 µM | HEK293 TRPC4beta/mu-opioid, Fluo4 calcium fluorescence; active compounds read high | AID 2237 | 0.49% of 310,000 active;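 active means B-score above 5 SD of library B-scores, and initial fluorescence ratio not above library mean plus 5 SD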;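 further: positive B-score marks a calcium rise read as TRPC4 activation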
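system = HEK293 cells stably co-expressing mouse TRPC4beta and mu-opioid receptor | schedule = Fluo4 dye loading 45 min at room temperature, 110 s recording | measure = B-scored integrated calcium fluorescence ratio | signal = Fluo4 calcium-sensitive dye fluorescence, kinetic, 1 Hz baseline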
TRPC6 act = mouse TRPC6 channel activation. HEK293-TRPC6 membrane potential dye fluorescence; active compounds read high. B-score at 10 µM. 0.13% of 310,000 active;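 active means B-score of the integrated fluorescence ratio above library mean plus 3 SD, and starting fluorescence ratio within library mean plus 5 SD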;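 further: higher score means more depolarization so channel activation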
Target sequence (Q61143 whole entry, looked up): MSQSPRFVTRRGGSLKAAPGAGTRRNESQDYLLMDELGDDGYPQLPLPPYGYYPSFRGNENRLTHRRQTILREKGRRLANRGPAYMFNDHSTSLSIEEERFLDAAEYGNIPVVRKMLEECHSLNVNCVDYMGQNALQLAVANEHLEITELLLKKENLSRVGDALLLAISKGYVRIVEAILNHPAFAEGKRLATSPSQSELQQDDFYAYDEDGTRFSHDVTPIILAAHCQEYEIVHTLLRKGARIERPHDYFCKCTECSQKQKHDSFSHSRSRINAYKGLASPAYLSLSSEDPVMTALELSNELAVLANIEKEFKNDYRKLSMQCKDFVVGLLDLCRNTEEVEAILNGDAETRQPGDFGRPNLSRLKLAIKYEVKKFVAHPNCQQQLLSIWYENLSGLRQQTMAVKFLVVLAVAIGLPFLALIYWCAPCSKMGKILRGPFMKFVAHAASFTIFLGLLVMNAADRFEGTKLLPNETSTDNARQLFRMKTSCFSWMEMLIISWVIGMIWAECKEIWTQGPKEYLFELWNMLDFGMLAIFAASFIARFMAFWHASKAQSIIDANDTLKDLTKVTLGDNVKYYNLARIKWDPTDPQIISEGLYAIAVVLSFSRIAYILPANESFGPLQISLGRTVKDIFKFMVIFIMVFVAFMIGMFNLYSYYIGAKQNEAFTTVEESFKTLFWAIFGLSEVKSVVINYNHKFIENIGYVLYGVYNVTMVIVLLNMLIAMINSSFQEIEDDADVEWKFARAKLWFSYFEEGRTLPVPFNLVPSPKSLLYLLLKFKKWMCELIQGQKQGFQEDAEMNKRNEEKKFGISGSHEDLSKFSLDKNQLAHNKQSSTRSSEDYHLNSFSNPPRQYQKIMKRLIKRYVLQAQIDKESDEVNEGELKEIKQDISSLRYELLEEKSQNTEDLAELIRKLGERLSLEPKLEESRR
TRPC4 block = blocks the mouse TRPC4 cation channel. HEK293 TRPC4beta/mu-opioid, DAMGO-evoked Fluo4 calcium flux; active compounds read low. 0.39% of 300,000 active. B-score at 10 µM. AID 2247. Q9QUQ5;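 active means B-score over 3 SD under the library average, no early fluorescence shift, positive overall ratio signal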
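material = TRPC4beta/mu-opioid receptor HEK293 cell line | probe or stimulus = sequential submaximal and maximal DAMGO stimulation | compound dosing = one concentration per compound | measured by = Fluo4 Ca2+ flux fluorescence | evaluation = integrated fluorescence ratio relative to baseline, converted to per-well B score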
TRPC6 inhibitor = mouse TRPC6 channel inhibition. Q61143. HEK293-TRPC6, membrane potential dye, ACh-evoked depolarization; active compounds read low. B-score at 10 µM. 1.1% of 310,000 active;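 active means B-score under library mean minus 3 SD, initial fluorescence not abnormally high, positive integrated signal ratio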;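 further: B-score derived from integrated fluorescence ratio over the kinetic read; more negative B-score means stronger inhibition of depolarization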
Platelet DG rel = modulates dense granule release in human platelets; human platelet-rich plasma, SFLLRN dense granule ATP release, luminescence; AID 1663; 0.22% of 300,000 active; inhibition, %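 (compounds screened at 7.5 µM in platelet-rich plasma)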;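 active means mean replicate score, as percent of positive control, at or above 50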
TRPC4 spec 2 = second selectivity test of TRPC6 inhibitors: effect on mouse TRPC4 | inhibition, % at 10 µM | 42% of 920 active | shares compounds with TRPC6 inhibitor | HEK293 TRPC4/MOR, membrane potential dye fluorescence; channel activated by saturating DAMGO dose;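 active means compounds whose fluorescence signal differed from control wells by over 3 SD, either direction, in both duplicate plates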
TRPC4 spec = tests whether TRPC6 inhibitors also affect mouse TRPC4 | HEK293 TRPC4/mu-opioid, membrane potential fluorescence | shares compounds with TRPC6 inhibitor | activity change, negative = inhibition, % at 10 µM | AID 2777 | 61% of 920 active;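 active means rise or fall in signal beyond 3 SD of buffer-only wells in both replicate plates, either sign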;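 further: integrated kinetic ratio of fluorescence range over baseline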
HEK293 MPD ctr 2-1 = parental HEK293 nonspecific activity of TRPC6 inhibitors, second screen; 31% of 920 active; AID 2779; signal change vs control, % at 10 µM; parental HEK293 membrane potential dye fluorescence; maximal acetylcholine challenge after compound addition; shares compounds with TRPC6 inhibitor;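 active means membrane potential signal moving either way by over 3 SD of the maximum-effect control, in both duplicate plates, meaning non-specific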
HEK293 MPD ctr-1 = counter-screen for TRPC6 inhibitors: effect in parental HEK293 cells. shares compounds with TRPC6 inhibitor. parental HEK293 membrane potential dye fluorescence. 60% of 920 active. membrane potential signal change, % at 10 µM;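 active means membrane potential signal shifting up or down by more than 3 SD of buffer-only wells, on both duplicate plates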
HEK293 MPD ctr-2 = parental HEK293 nonspecific activity of TRPC6 modulators. shares compounds with TRPC6 inhibitor. 51% of 2,400 active. AID 488924. membrane potential signal change, % at 10 µM. membrane potential dye fluorescence;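 active means membrane potential signal moves up or down beyond 5 SD from buffer-only wells, on both duplicate plates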
HEK293 MPD ctr 2-2 = parental HEK293 nonspecific activity of TRPC6 modulators, second screen | inhibition, % at 10 µM | shares compounds with TRPC6 inhibitor | membrane potential dye fluorescence; after compound, maximal acetylcholine stimulation | 14% of 2,400 active | AID 488926;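 active means membrane potential signal drops by more than 5 SD from the mean control signal, in both duplicate plates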
TRPC4 ctr mod = tests whether TRPC6 modulators also affect mouse TRPC4; 69% of 2,400 active; AID 488927; shares compounds with TRPC6 inhibitor; HEK293 TRPC4/mu-opioid, membrane potential fluorescence; percent change from control (negative = decrease, positive = increase), % at 10 µM;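 active means membrane potential signal moved up or down beyond 5 SD of buffer control wells, in both duplicate plates, actives on both sides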
TRPC4 ctr inh 2 = second selectivity test of TRPC6 modulators against mouse TRPC4. shares compounds with TRPC6 inhibitor. inhibition, % at 10 µM. HEK293 TRPC4/mu-opioid, membrane potential dye fluorescence; stimulated with maximal-effect DAMGO. 55% of 2,400 active;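 active means drop in membrane potential signal beyond 5 SD of the control wells in both duplicate plates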;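 further: TRPC4 counter screen for TRPC6 hits run under conditions tuned for TRPC6 not TRPC4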
TRPC6 inh conf = confirmation of mouse TRPC6 inhibitors. HEK293-TRPC6, membrane potential dye, ACh-evoked depolarization. shares compounds with TRPC6 inhibitor. 43% of 3,300 active. inhibition, % at 10 µM;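 active means fluorescence ratio falls more than 5 SD below the full-stimulation control mean, in both duplicate runs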;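 further: integrated fluorescence ratio of peak minus minimum over baseline after agonist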
TRPC6 act conf = confirmation of mouse TRPC6 activators; activation, % at 10 µM; shares compounds with TRPC6 inhibitor; 11% of 2,800 active; HEK293-TRPC6 membrane potential dye fluorescence, FDSS;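 active means ratio signal rise beyond 5 SD above unstimulated control wells' mean, seen in both duplicate runs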
Large screens that a line does not name were inactive (follow-up assays come after a bar, where shown).

C/C(Cl)=C/CC1(CN2CCCC2=O)C(=O)NC(=O)NC1=O	none
Clc1cccc(N2CCNCC2)c1Cl	TRPC6 inhibitor -8.96 | TRPC4 spec 2 72.5% | TRPC4 spec -0.4% | HEK293 MPD ctr 2-1 inactive | HEK293 MPD ctr-1 1.9% | TRPC6 inh conf 55.5% | TRPC6 act conf inactive
CC[N+]12CCC(CC1)C(C(O)(c1ccccc1)c1ccccc1)C2 (configuration not stated)	TRPC6 inhibitor -6.02 | HEK293 MPD ctr-2 inactive | HEK293 MPD ctr 2-2 inactive | TRPC4 ctr mod inactive | TRPC4 ctr inh 2 inactive | TRPC6 inh conf 81.5% | TRPC6 act conf inactive
CCCCn1c(O)c(C(CC)=NCCc2ccccc2)c(=O)[nH]c1=O	none
O=[N+]([O-])c1ccc(N2CCCC2)cc1N/N=C1\CN2CCC1CC2	TRPC6 inhibitor -5.2 | HEK293 MPD ctr-2 -247.5% | HEK293 MPD ctr 2-2 74.0% | TRPC4 ctr mod -41.0% | TRPC4 ctr inh 2 85.5% | TRPC6 inh conf 88.5% | TRPC6 act conf inactive
Cc1ccc(C(O)P(=O)(Oc2ccccc2)Oc2ccccc2)cc1 (configuration not stated)	none
Cc1ccc(OP(=O)(O)Oc2ccc(C)cc2)cc1	TRPC6 inhibitor -6.45 | HEK293 MPD ctr-2 inactive | HEK293 MPD ctr 2-2 inactive | TRPC4 ctr mod inactive | TRPC4 ctr inh 2 inactive | TRPC6 inh conf inactive
CCCCn1c(O)c(C(=O)/C=C/c2c[nH]c3ccccc23)c(=O)[nH]c1=O	TRPC6 act 247 | HEK293 MPD ctr-2 941.0% | HEK293 MPD ctr 2-2 inactive | TRPC4 ctr mod 586.0% | TRPC4 ctr inh 2 inactive | TRPC6 inh conf inactive | TRPC6 act conf 212.5%
CC(C)[N+]12CCC(CC1)C(C(O)(c1ccccc1)c1ccccc1)C2 (configuration not stated)	none
CC(Cc1ccccc1Sc1ccccc1O)N(C)C (configuration not stated)	TRPC4 block -7, TRPC6 inhibitor -9.38 | TRPC4 spec 2 37.0% | TRPC4 spec 54.9% | HEK293 MPD ctr 2-1 inactive | HEK293 MPD ctr-1 12.4% | TRPC6 inh conf inactive
C[N+](C)(C)CC#CCN1CCCC1=O	TRPC4 act 86, TRPC6 inhibitor -5.94 | HEK293 MPD ctr-2 103.0% | HEK293 MPD ctr 2-2 60.5% | TRPC4 ctr mod 45.0% | TRPC4 ctr inh 2 inactive | TRPC6 inh conf 78.5%
